Experimental data pooled from the literature.
Target: Cyclin-dependent kinase 3 (CDK3, Homo sapiens, UniProt Q00526)

F[C@@H]1CCN(c2nccc(-c3cnn4ncccc34)n2)C1
remaining binding (binding; 1 µM): 100%

C[C@H](c1cccc(C#N)c1)n1cc(Cl)cc(C(N)=O)c1=N
remaining binding (cell-free assay; competition with immobilised ligand; 1 µM): 100%

CN(C)c1nccc(-c2cnn3ncccc23)n1
remaining binding (binding; 1 µM): 78%

O=C(NCC1CCOCC1)c1n[nH]cc1NC(=O)c1c(F)cccc1F
remaining binding (binding; competition with immobilised ligand; 1 µM): 75%

Cc1cnn2ncc(-c3ccnc(N(C)C)n3)c2c1
remaining binding (binding; 1 µM): 86%

CC(=O)N1CCC(c2ccc(C(=O)NC3=NCCN3)cc2C(F)(F)F)CC1
remaining binding (cell-free assay; competition with immobilised ligand; 1 µM): 100%

O=C(c1ccc(Nc2ncc(Cl)c(-c3ccc(Cl)s3)n2)cc1)N1CCC(N2CCCC2)CC1
remaining binding (binding; competition with immobilised ligand; 1 µM): 47%

N#Cc1ccccc1CSc1nnc2c(n1)[nH]c1ccccc12
remaining binding (binding; competition with immobilised ligand; 10 µM): 100%

O=C(NCCCN1CCOCC1)c1ccc(Nc2ncc(Cl)c(-c3ccc(Cl)s3)n2)cc1
remaining binding (binding; competition with immobilised ligand; 1 µM): 44%

CN(CCCC(F)(F)F)c1nccc(-c2cnn3ncccc23)n1
remaining binding (binding; 1 µM): 100%

CCC(=O)N[C@H]1CC[C@@H](C(=O)N(C)c2ccc(-c3nc4ccccc4o3)cc2)C1
remaining binding (cell-free assay; competition with immobilised ligand; 1 µM): 98%

O=C(c1ccc(Nc2ncc(Cl)c(-c3cc4ccccc4s3)n2)cc1)N1CCC(N2CCCC2)CC1
remaining binding (binding; competition with immobilised ligand; 1 µM): 48%

CCCOc1ccc([C@H]2[C@H](C(=O)O)[C@@H](c3ccc4c(c3)OCO4)CN2CC(=O)Nc2c(CC)cccc2CC)cc1
remaining binding (cell-free assay; competition with immobilised ligand; 1 µM): 95%

N[C@@H]1CCN(c2nccc(-c3cnn4ncccc34)n2)C1
remaining binding (binding; 1 µM): 100%

CNC(=O)[C@@H]1CC[C@@H](n2c(-c3ccc4cnccc4c3)nc3ccc(C(=O)NCc4cccc(C(N)=O)c4)cc32)C1
remaining binding (binding; competition with immobilised ligand; 1 µM): 89%

C[C@@H]1CN(c2ccc3ncc(-c4ccc5[nH]nc(C6CC6)c5c4)n3n2)C[C@H](C)O1
remaining binding (binding; competition with immobilised ligand; 50 nM): 100%

CN(C)c1nccc(-c2cnc3ncccn23)n1
remaining binding (binding; 1 µM): 79%

Cc1c(NC(=O)c2cc(C(N)=O)nc3cc(F)ccc23)c(C(F)(F)F)nn1Cc1ccc(C#N)cc1
remaining binding (cell-free assay; competition with immobilised ligand; 1 µM): 95%

COc1cnc(Nc2cccc(S(N)(=O)=O)c2)nc1N1CCN(c2ccccc2)C(=O)C1
remaining binding (binding; competition with immobilised ligand; 1 µM): 99%

CS(=O)(=O)c1cc(C2(NC(=O)c3cncc4c3cnn4-c3ccc(F)cc3)CC2)ccn1
remaining binding (cell-free assay; competition with immobilised ligand; 1 µM): 81%

CCN1CCN(Cc2ccc(C(=O)Nc3ccc(C)c(Oc4ccc5c(c4)CC(=O)N5)c3)cc2C(F)(F)F)CC1
remaining binding (binding; competition with immobilised ligand; 1 µM): 100%
